Measured values taken from ChEMBL document CHEMBL4706565, “Anti-glioma effects of 2-aminothiophene-3-carboxamide derivatives, ANO1 channel blockers” (Eur J Med Chem, 2020).
Activity calls are given as the source filed them. No cut-off for these calls is given here.

Legend:
[1] = tested on: U-251; test: Synergistic antiproliferative activity against human U251 cells assessed as combination index at compound:temozolomide concentration ratio of 1:1 in presence of temozolomide by Chou-Talalay method; format: functional
How it was run: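 U251 proliferation measured with CellTiter-Glo across full titrations of an ANO1 inhibitor combined with temozolomide. Combination index calculated by the Chou-Talalay method.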

[2] = target: T1, Anoctamin-1 (Mus musculus) (UniProt Q8BHY3); test: Reversible inhibition of GFP-fused mouse ANO1 channel expressed in HEK293A cells assessed as channel current amplitude at 10 uM at membrane potential of +80 mV measured after drug wash-out by patch clamp electrophysiology assay; format: cell-based; parameters: scale not given: the % may be the effect or the level left; conditions: HEK293-A
T1 sequence (whole entry): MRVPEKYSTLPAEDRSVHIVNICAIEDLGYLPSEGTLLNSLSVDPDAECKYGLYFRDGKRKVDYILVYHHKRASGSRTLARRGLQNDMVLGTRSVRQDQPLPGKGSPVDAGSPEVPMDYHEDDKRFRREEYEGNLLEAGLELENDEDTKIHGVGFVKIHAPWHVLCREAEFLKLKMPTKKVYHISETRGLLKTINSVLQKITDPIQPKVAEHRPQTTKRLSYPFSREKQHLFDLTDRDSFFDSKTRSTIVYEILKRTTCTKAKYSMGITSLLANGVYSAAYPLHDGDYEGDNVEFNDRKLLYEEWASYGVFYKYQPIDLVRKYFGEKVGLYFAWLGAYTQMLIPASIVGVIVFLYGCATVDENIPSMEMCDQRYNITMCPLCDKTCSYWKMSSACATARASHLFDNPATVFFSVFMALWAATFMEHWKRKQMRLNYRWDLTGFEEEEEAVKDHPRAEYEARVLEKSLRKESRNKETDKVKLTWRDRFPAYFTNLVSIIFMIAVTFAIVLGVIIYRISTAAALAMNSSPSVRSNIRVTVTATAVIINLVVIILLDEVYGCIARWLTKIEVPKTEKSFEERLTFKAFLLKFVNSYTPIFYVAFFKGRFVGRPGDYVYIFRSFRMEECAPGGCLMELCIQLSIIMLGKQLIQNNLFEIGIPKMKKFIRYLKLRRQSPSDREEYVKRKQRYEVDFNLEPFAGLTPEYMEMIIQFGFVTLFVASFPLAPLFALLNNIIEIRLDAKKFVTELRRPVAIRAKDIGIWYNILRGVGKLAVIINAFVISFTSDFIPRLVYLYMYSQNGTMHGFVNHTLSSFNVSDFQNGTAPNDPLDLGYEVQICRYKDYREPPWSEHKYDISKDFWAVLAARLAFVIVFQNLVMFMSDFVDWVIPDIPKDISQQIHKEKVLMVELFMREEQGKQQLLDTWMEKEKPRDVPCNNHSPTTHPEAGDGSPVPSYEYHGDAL
How it was run: (§1)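 Whole-cell recording at room temperature in HEK293A cells transfected with GFP-mANO1, GFP-mANO2 or GFP-mTTYH1. 1 s ramps from +80 to -80 mV, holding potential -10 mV. For ANO1/ANO2: pipette CsCl 146 mM with Ca-EGTA-NMDG, pH 7.3; bath NaCl-based, pH 7.3. For TTYH1: Tris-aspartate pipette (pH 7.2) and Tris-HCl bath (pH 7.4), with […] and BaCl2 added to block K+ channels, and hypotonic (220 mOsm/kg) bath. Washout recordings assessed reversibility.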

[3] = tested on: U-251; test: Antiproliferative activity against human U251 cells overexpressing ANO1 assessed as reduction in cell viability in presence of temozolomide measured after 72 hrs by Celltiter-glo assay; format: functional
[4] = target: T1, Anoctamin-1 (Mus musculus); test: Irreversible inhibition of GFP-fused mouse ANO1 channel expressed in HEK293A cells assessed as inhibition of channel current amplitude at 10 uM at membrane potential of +80 mV measured after drug wash-out by patch clamp electrophysiology assay; format: cell-based; conditions: HEK293-A; how it was run: as §1

Activity [2] [%]	GI50 [3] [µM]	inhibition [4]	Structure (SMILES)	CI [1]
85.8	5.32	–	CC(C)(C)C(=O)Nc1sc2c(c1C(N)=O)CCC(C(C)(C)C)C2 (centres undefined)	0.63
–	–	Active	NC(=O)c1c(NC(=S)NC(=O)c2ccc(Cl)cc2)sc2c1CCC2	–
